The values that follow come from PMC3055681 (Neuropsychopharmacology : official publication of the …, 2010).

One data set has as its system humans. As to conditions: cited from earlier work.
In data set [1] the target is T1, human α3β4 nAChRs (Homo sapiens, UniProt P30926+P32297). Format: cell-based. In short, it runs like this: (§1)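 HEK293 lines stably transfected with human α3β4 or α4β2 nAChRs. Cells were loaded in growth medium with Calcium Green-1 (2 µM final) mixed 1:1 with 20% pluronic F-127, then read on FLIPR (ex 488, em 516 nm). Agonism was a single compound addition compared with 100 µM ACh. Inhibition used 2 min pretreatment then 30 µM ACh, with ΔF taken relative to vehicle-pretreated wells. Runs were in quadruplicate, with EC50/IC50 from concentration curves.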
T1 sequence (P32297 32-505): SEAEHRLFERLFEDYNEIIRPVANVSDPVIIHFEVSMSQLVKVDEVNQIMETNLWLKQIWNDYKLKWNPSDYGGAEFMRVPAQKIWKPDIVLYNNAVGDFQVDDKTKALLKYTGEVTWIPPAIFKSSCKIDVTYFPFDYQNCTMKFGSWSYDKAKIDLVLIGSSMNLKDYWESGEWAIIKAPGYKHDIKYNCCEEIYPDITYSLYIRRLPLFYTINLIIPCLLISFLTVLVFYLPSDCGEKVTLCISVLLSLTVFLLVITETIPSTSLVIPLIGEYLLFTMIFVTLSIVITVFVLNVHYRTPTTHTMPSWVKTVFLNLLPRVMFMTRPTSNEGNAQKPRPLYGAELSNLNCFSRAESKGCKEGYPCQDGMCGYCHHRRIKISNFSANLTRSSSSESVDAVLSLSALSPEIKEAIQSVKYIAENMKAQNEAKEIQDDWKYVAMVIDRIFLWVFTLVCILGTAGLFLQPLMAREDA
T1 sequence (P30926 22-498): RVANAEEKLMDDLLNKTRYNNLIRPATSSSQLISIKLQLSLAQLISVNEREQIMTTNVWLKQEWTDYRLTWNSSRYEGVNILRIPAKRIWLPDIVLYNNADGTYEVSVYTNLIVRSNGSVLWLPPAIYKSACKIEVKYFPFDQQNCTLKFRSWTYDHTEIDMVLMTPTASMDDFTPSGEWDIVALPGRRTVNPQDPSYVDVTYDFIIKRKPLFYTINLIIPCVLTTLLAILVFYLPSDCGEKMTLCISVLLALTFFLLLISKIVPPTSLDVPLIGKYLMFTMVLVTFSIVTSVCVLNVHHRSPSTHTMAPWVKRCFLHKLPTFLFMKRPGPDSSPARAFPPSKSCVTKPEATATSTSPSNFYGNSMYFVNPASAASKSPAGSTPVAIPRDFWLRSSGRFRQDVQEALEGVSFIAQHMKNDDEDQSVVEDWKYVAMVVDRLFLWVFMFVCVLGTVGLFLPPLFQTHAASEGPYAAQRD

Data set [2] concerns rats self-administering 10% ethanol. Description: Repeated. Format: in vivo. In short, it runs like this:
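Rats trained on FR3 10% ethanol self-administration reached stable baseline and were randomised to drug or saline. Test compound (10 mg/kg s.c.) or saline was given 30 min before each session on 5 consecutive days, with lever presses recorded daily. Post-treatment baseline was taken 24 h after the last dose. The day after a cage change (day 3) was excluded. Analysis was two-way ANOVA with Newman–Keuls (n = 6–7).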

Data set [3] deals with Wistar rats self-administering 10% ethanol. Description: Operant self-administration of 10% ethanol. Format: in vivo. The following applies: 10 mg/kg s.c., 30 minutes before session. In short, it runs like this:
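Wistar rats were trained on FR3 (0.1 ml reward), 30 min daily sessions Mon–Fri, to press for 10% (v/v) ethanol. Test compound or saline was given s.c. either 30 min or 2 h before the session, depending on compound. Injections were 7 days apart in a Latin square, with the normal schedule between them. Active lever presses were analysed by repeated-measures ANOVA with Newman–Keuls (n = 8–13).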

The next data set has as its target α6/4β4 nAChRs (Homo sapiens, UniProt P30926+P43681+Q15825). Put plainly: Binding affinity for α6/4β4 nAChRs. As to conditions: ratio of binding affinities.
Data set [4] relates to Wistar rats consuming 20% ethanol. Description: Intermittent access 20% ethanol two-bottle-choice drinking paradigm. Format: in vivo. In short, it runs like this: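 Individually housed rats on a reversed 12-h light cycle had intermittent access to 20% (v/v) ethanol versus water in a two-bottle choice. Once baseline drinking was stable, test compound or saline was given s.c. 30 min before bottles were presented. Injections were 7 days apart in a Latin square, each rat serving as its own control. Intake (g/kg) and preference were measured at 30 min, 6 h and 24 h. Analysis was repeated-measures ANOVA with Newman–Keuls.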

A short description of data set [5]: Rat pharmacokinetics, unbound brain concentrations. Format: in vivo, Sprague-Dawley rats. The essentials:
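Sprague-Dawley rats were dosed s.c. at 1, 5 or 10 mg/kg. Unbound brain concentration (Cb,u) was estimated over time using an LC-MS/MS assay combined with tissue binding, with values in nM and n = 2 per time point.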

The conditions of data set [6]: in vivo; ref Obach et al., 2006; Shaffer et al., 2009; cited from earlier work.
The conditions of data set [7]: oral administration, ref Shaffer et al., 2009, cited from earlier work.
The target in another data set is human α4β2 nAChRs (Homo sapiens, UniProt P17787+P43681). Format: cell-based. The essentials:
as §1

A further data set deals with α4β2 nAChRs. As to conditions: ref Glick et al., 2000; cited from earlier work.
In data set [8] the target is T1, human α3β4 nAChRs. The following applies: ref Rollema et al., 2007; cited from earlier work.
The next data set relates to rats consuming ethanol. As to conditions: 1 and 2 mg/kg; ref Steensland et al., 2007; cited from earlier work.
[9] abbreviates: clinically tested as a smoking cessation aid, ref Pfizer, data on file.
Setting [10] is: male, Sprague-Dawley, rat, brain (unbound), subcutaneous, 10 mg/kg.

Entries after “also recorded” stand apart in the source; their conditions may differ. Like-named read-outs stand apart in the source and are kept apart here. Where only a bound is given, the exact number is not on record here.

Sequence of human α4β2 nAChRs (P43681 29-627 limits assumed): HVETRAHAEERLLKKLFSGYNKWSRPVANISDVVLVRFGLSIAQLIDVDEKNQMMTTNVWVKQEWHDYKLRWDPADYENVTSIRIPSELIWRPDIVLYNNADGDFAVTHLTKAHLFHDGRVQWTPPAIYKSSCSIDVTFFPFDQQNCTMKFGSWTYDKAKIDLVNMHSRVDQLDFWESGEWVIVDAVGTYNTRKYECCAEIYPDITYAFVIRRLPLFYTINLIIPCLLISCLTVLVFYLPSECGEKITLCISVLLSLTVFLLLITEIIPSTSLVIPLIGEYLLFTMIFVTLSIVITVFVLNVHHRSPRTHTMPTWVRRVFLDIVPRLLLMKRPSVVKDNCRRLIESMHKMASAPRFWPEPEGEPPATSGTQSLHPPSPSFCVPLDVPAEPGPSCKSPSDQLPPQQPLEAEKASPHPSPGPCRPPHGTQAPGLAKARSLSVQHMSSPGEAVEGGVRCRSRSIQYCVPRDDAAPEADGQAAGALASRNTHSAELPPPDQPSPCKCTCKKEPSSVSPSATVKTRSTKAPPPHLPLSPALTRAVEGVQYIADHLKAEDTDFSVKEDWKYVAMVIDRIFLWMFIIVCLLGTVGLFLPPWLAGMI
Sequence of human α4β2 nAChRs (P17787 26-502): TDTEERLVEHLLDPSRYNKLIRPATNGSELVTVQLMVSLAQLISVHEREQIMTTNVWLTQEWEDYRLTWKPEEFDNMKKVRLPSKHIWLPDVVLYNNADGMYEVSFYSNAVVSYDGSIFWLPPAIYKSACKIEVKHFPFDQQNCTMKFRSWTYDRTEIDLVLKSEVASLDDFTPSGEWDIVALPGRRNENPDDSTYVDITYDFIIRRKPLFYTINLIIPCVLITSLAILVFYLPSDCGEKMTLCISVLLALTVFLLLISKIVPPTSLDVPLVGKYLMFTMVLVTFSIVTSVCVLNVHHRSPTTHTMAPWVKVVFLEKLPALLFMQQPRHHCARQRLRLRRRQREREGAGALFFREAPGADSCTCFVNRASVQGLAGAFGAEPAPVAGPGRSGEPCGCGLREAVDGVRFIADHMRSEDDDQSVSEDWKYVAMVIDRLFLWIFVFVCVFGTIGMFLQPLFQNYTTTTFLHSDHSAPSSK
Sequence of α6/4β4 nAChRs (Q15825 26-239): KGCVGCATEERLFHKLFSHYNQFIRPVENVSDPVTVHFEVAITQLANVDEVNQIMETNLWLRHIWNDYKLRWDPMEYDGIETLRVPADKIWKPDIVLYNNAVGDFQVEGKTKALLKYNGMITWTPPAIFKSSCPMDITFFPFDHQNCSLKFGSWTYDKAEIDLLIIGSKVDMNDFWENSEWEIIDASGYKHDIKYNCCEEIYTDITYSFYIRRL
Sequence of α6/4β4 nAChRs (P43681 241-627): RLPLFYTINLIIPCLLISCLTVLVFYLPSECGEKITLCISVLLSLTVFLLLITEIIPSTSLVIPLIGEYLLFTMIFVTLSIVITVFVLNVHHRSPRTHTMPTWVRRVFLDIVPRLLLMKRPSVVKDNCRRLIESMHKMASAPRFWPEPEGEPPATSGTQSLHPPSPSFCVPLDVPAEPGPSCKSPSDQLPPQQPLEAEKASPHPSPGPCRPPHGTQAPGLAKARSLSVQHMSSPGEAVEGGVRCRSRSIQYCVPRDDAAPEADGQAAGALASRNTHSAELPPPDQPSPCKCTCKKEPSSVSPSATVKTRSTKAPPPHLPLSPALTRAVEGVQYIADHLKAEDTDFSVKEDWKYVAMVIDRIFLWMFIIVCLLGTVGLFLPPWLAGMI
Sequence of α6/4β4 nAChRs (P30926 22-498): as the sequence (P30926 22-498) above

Take `FC(F)(F)c1ccc2c(c1)[C@@H]1CNC[C@H]2C1` [CP-601932, (1S,5R)-2,3,4,5-tetrahydro-7-(trifluoromethyl)-1,5-methano-1H-3-benzazepine]: the “side effects indicative of ganglion blocking effects” value in the data set with humans (clinical trial as potential smoking cessation aid) is given as “did not show side effects indicative of ganglion blocking effects”. Besides, the abstinence rate entry in the data set with humans (setting [9]) is “moderate two-fold increase in abstinence rate that was not statistically significant”. Also, the “tolerability / safety in humans” value with humans (setting [9]) is listed as “safe in humans; also recorded: generally well tolerated”. In addition, the half-maximal effective concentration (EC50) – broadly, the concentration needed to bring the measured effect to its halfway point – at human α3β4 nAChRs [1] (Activation EC50, α3β4, vs 100 μM ACh) was 2.92 ± 0.32 µM; on human α4β2 nAChRs, greater than 30 µM. Besides, the IC50 (usually the concentration needed to halve the response being measured) is 0.1 to 0.3 µM on human α3β4 nAChRs [1] (IC50 for inhibition of α3β4 nAChRs, range given in text for both compounds); 0.257 ± 0.041 µM against human α3β4 nAChRs [1] (Inhibition IC50, α3β4, 2 min pre-application, 30 μM ACh challenge); 0.114 ± 0.029 µM against human α4β2 nAChRs. Besides, in data set [2] (10 mg/kg s.c. for 5 days, compared to baseline), the “rebound in active lever presses after end of chronic treatment” value is “no rebound increase in active lever presses”. Also, the “active lever presses for 10% ethanol vs vehicle” value in data set [2] (10 mg/kg s.c. once per day for 5 consecutive days, 30 minutes before session) is recorded as “decreased active lever presses”; in [3] it was “significantly decreased the number of presses on the active lever”. Moreover, the “fold higher affinity for α3β4 than for α6/4β4 nAChRs” value at α6/4β4 nAChRs is reported as “at least 10 fold”. The “ethanol consumption vs vehicle” value is given as “significantly decreased high voluntary ethanol consumption” in data set [4] (5 mg/kg s.c., at 30 minutes); “decreased ethanol consumption” in data set [4] (10 mg/kg s.c., 6 h and 24 h time points); “significantly decreased high voluntary ethanol consumption” in data set [4] (10 mg/kg s.c., at 30 minutes). Further, the “preference for ethanol over water vs vehicle” value in data set [4] (highest dose (10 mg/kg s.c.), all time points) is reported as “decreased the preference for ethanol over water”. The “maximal unbound brain concentration Cb,u” value in data set [5] (10 mg/kg s.c., at 30 minutes) turned out to be 710 nM. Further, in [5] (setting [10]), the concentration at 5 h was 530 nM. In data set [5] (setting [10]), the concentration at 24 h is 85 nM. Besides, the active metabolites entry in data set [6] is given as “not formed in vivo”. Further, the brain penetration entry in data set [7] (rats) is “extensive brain penetration”. The absorption entry in data set [7] is recorded as “well absorbed”. Further, the half-life result in [7] is given as “long half-life”. At human α4β2 nAChRs (α4β2), the “Activation of α4β2 nAChRs (Ca2+ fluorescence)” value is listed as “no measurable change in Ca2+-fluoresence”.
For the compound `COCC[C@H]1CC2CN3CCc4c([nH]c5ccccc45)[C@](C(=O)OC)(C2)[C@H]13` [18-MC, 18-methoxycoronaridine], the “effect at α4β2 nAChRs” value in the data set on α4β2 nAChRs is “no effect”.
With `c1cnc2cc3c(cc2n1)[C@@H]1CNC[C@H]3C1` [Varenicline], the active metabolites entry in data set [6] is given as “not formed in vivo”. Besides, on human α3β4 nAChRs [8], the “Activation Efficacy (% vs ACh)” value is on record as 93.5 ± 1.4 (5) % vs ACh. The ethanol intake result with rats consuming ethanol is “significantly reduce ethanol intake”.
